Test results reported in ChEMBL document CHEMBL3779824, “Design and synthesis of novel chalcones as potent selective monoamine oxidase-B inhibitors” (Eur J Med Chem, 2016).

How the values were obtained:
[1] = target: T1, Amine oxidase [flavin-containing] A (Homo sapiens, UniProt P21397); assay: Inhibition of recombinant human MAOA expressed in baculovirus infected BTI insect cell microsomes at 10 uM using MMTP as substrate preincubated for 5 mins followed by substrate addition by spectrophotometric analysis
T1 sequence (P21397 whole entry): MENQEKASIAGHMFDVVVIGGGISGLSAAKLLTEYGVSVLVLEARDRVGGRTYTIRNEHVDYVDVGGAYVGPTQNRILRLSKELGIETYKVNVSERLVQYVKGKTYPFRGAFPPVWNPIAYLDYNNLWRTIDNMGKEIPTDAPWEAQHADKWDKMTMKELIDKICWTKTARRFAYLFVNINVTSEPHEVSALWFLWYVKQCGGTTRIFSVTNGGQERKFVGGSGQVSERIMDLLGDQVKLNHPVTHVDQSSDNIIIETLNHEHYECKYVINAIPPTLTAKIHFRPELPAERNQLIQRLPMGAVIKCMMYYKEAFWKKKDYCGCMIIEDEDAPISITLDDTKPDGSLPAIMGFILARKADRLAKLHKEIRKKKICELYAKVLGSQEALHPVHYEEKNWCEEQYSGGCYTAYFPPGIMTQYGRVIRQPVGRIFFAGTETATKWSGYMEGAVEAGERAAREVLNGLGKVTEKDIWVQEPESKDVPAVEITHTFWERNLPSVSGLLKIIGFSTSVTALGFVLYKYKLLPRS
In short: (§1)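 Insect-cell microsomes carrying recombinant human enzyme (25 µg per assay) in 0.1 M potassium phosphate. Incubated with inhibitor at 10 µM final (DMSO 3.3% v/v final) for 5 min at 37 °C. Started with MMTP at 0.15 mM. Absorbance increase followed at 420 nm at 37 °C, with v0 from ε 25000 M-1 cm-1. Activity given as a ratio to a DMSO-only control (100%).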

[2] = target: T2, Amine oxidase [flavin-containing] B (Homo sapiens, UniProt P27338); assay: Inhibition of recombinant human MAOB expressed in baculovirus infected BTI insect cell microsomes at 10 uM using MMTP as substrate preincubated for 5 mins followed by substrate addition by spectrophotometric analysis; in short: as §1
T2 sequence (P27338 whole entry): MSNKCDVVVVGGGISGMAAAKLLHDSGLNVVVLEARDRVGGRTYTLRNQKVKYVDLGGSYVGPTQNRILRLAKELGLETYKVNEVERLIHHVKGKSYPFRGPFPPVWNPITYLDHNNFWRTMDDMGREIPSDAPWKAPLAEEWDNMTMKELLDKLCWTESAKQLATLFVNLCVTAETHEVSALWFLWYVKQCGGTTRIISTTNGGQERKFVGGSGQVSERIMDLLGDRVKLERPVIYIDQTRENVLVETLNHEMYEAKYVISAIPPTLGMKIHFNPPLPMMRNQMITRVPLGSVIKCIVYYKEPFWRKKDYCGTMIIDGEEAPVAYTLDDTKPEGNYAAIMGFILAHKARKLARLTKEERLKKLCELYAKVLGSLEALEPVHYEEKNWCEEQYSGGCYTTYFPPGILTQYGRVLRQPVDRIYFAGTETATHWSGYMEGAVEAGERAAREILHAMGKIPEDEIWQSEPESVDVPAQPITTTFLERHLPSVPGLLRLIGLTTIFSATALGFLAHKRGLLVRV

[3] = target: T2, Amine oxidase [flavin-containing] B; assay: Inhibition of recombinant human MAOB expressed in baculovirus infected BTI insect cell microsomes using MMTP as substrate preincubated for 5 mins followed by substrate addition by spectrophotometric analysis
In short: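 MAO-B in insect-cell microsomes, 25 µg in 0.1 M potassium phosphate with 3.3% v/v DMSO final. Preincubated with inhibitor for 5 min at 37 °C, then MMTP added at 0.15 mM. Absorbance read at 420 nm at 37 °C. Remaining activity relative to the DMSO control was fitted against log10[I] to a dose-response curve for IC50. Mean ± SEM of two experiments.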

[4] = target: T2, Amine oxidase [flavin-containing] B; assay: Competitive inhibition of human MAOB overexpressed in Pichia pastoris using MMTP as substrate preincubated for 5 mins followed by substrate addition by UV/vis spectrophotometric analysis
In short: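 Purified recombinant human MAO-B in reaction buffer containing 0.25% v/v reduced Triton X-100. MMTP assay read at 420 nm in quartz cuvettes under aerobic conditions at 25 °C. MMTP was varied from 0.07 to 2.00 mM and inhibitor from 3 to 40 µM. Apparent kcat (v0/[E]) was plotted against substrate and fitted to competitive, uncompetitive and noncompetitive models to give Ki.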

[5] = target: T2, Amine oxidase [flavin-containing] B; assay: Time-dependent inhibition of recombinant human MAOB expressed in baculovirus infected BTI insect cell microsomes at IC50 using MMTP as substrate preincubated for 5 mins followed by substrate addition measured after 5 to 60 mins by spectrophotometric analysis
In short: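 Microsomal human MAO-B was preincubated with inhibitor at 0.55 µM final for 5, 15, 30 or 60 min. Residual activity was then measured in the MMTP assay (420 nm, 37 °C). Rates expressed as apparent kcat (min-1); SEM from two replicates.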

Row | SMILES | inhibition at 10 µM [1] | inhibition at 10 µM [2] | IC50 [3] | Ki [4] | TDI [5]
1 | O=C(/C=C/c1cccc2c1OCO2)c1cccc(OC(F)(F)F)c1 | 0% | 88% | 1510 nM | 2360 nM | –
2 | O=C(/C=C/c1cccc2c1OCO2)c1cccc(C(F)(F)F)c1 | 16% | 96% | 550 nM | 780 nM | Not Active
3 | COc1cccc(/C=C/C(=O)c2cccc(OC(F)(F)F)c2)c1OC | 0% | 41% | – | – | –
4 | COc1cccc(/C=C/C(=O)c2ccccc2C(F)(F)F)c1OC | 0% | 27% | – | – | –
5 | CSc1ccc(C(=O)/C=C/c2cccc3c2OCO3)cc1 | 0% | 86% | 950 nM | 550 nM | –
6 | COc1cccc(/C=C/C(=O)c2cccc(C(F)(F)F)c2)c1OC | 0% | 63% | 4490 nM | – | –
7 | COc1cccc(/C=C/C(=O)c2ccc(SC)cc2)c1OC | 0% | 36% | – | – | –
8 | CS(=O)(=O)c1ccc(C(=O)/C=C/c2cccc3c2OCO3)cc1 | 0% | 93% | 1000 nM | 720 nM | –
9 | O=C(/C=C/c1cccc2c1OCO2)c1ccccc1C(F)(F)F | – | 7% | – | – | –
10 | COc1cccc(/C=C/C(=O)c2ccc(S(C)(=O)=O)cc2)c1OC | 0% | 90% | 1970 nM | 1150 nM | –
